# Data reported in ChEMBL document CHEMBL3616441, “Discovery of a Selective and CNS Penetrant Negative Allosteric Modulator of Metabotropic Glutamate Receptor Subtype 3 with Antidepressant and Anxiolytic Activity in Rodents” (J Med Chem, 2015).
# Active and inactive are the calls of the source. The rule behind the calls is not given here.
# Molecular target: Metabotropic glutamate receptor 5 (Rattus norvegicus) (UniProt P31424)
# Assay: Positive allosteric modulation of rat mGlu5 receptor assessed as calcium mobilization by cell based fluorescence assay
# Assay type: functional
# Chain of Metabotropic glutamate receptor 5 (Rattus norvegicus) (P31424 21-1203 limits assumed): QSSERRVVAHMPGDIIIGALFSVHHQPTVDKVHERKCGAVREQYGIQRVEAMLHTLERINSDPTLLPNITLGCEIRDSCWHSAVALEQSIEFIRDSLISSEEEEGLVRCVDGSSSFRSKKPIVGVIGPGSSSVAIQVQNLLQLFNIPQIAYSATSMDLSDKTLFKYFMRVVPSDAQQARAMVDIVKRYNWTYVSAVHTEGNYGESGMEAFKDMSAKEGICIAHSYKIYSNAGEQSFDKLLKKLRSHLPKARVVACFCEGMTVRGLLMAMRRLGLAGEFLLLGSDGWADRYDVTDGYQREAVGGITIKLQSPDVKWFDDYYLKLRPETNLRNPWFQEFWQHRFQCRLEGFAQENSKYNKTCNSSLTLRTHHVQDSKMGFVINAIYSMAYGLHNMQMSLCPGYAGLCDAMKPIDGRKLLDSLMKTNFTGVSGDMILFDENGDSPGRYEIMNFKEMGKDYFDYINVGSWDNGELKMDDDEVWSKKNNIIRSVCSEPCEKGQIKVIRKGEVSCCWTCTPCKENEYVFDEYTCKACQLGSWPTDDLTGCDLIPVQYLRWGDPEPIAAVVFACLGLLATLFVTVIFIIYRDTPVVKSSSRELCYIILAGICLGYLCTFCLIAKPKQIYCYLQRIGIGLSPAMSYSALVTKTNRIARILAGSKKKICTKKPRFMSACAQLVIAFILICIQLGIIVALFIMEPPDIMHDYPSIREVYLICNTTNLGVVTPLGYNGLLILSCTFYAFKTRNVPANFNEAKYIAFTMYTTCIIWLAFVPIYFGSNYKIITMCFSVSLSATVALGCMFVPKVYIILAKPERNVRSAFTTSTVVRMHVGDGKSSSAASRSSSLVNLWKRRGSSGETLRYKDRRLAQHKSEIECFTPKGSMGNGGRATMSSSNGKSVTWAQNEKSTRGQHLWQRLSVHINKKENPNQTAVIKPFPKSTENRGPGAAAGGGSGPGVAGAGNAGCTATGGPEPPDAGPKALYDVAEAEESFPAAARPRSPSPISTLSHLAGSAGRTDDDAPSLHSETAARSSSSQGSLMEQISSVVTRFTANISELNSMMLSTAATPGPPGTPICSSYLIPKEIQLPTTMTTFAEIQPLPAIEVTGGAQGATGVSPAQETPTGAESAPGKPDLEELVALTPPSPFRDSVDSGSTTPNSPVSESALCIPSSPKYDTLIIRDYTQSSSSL
row,SMILES,Activity
1,COc1cccc(OCc2cc3n(n2)[C@H](C)CN(c2ccc(F)cc2)C3=O)n1,Active
2,COc1cccc(OCc2cc3n(n2)[C@H](C)CN(c2ccc(F)cc2)C3=O)c1,Active
3,C[C@@H]1CN(c2ncccc2F)C(=O)c2cc(COc3ccc(Cl)cn3)nn21,Active
4,C[C@@H]1CN(c2ccc(F)cc2)C(=O)c2cc(COc3ccccc3Cl)nn21,Active
5,C[C@@H]1CN(c2cccc(C#N)c2)C(=O)c2cc(COc3ccc(Cl)cn3)nn21,Active
6,C[C@@H]1CN(c2ccc(F)cc2)C(=O)c2cc(COc3ccccc3)nn21,Active
7,Cc1ccccc1N1C[C@@H](C)n2nc(COc3ccc(Cl)cn3)cc2C1=O,Active
8,Cc1cccc(N2C[C@@H](C)n3nc(COc4ccc(Cl)cn4)cc3C2=O)c1,Active
9,Cc1ccccc1OCc1cc2n(n1)[C@H](C)CN(c1ccc(F)cc1)C2=O,Active
10,C[C@@H]1CN(c2ccc(F)cc2)C(=O)c2cc(COc3ccccc3F)nn21,Active
11,C[C@@H]1CN(c2cc(F)cc(F)c2)C(=O)c2cc(COc3ccc(Cl)cn3)nn21,Active
12,COc1ccccc1OCc1cc2n(n1)[C@H](C)CN(c1ccc(F)cc1)C2=O,Active
13,C[C@@H]1CN(c2ccc(Cl)cc2)C(=O)c2cc(COc3ccc(Cl)cn3)nn21,Active
14,C[C@@H]1CN(c2cccc(F)c2)C(=O)c2cc(COc3ccc(Cl)cn3)nn21,Active

# Molecular target: Metabotropic glutamate receptor 5 (Rattus norvegicus) (UniProt P31424)
# Assay: Negative allosteric modulation of rat mGlu5 receptor assessed as calcium mobilization by cell based fluorescence assay
# Assay type: functional
row,SMILES,Activity
1,C[C@@H]1CN(c2cccnc2)C(=O)c2cc(COc3ccc(F)cn3)nn21,Active

# Molecular target: Metabotropic glutamate receptor 3 (Rattus norvegicus, UniProt P31422)
# Assay: Negative allosteric modulation of rat mGlu3 receptor assessed as calcium mobilization by cell based fluorescence assay
# Assay type: functional
# Method in brief: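 Cell line stably expressing rat mGlu3 with the promiscuous G-protein Gα15. Calcium mobilization with fluorescence read-out, inhibition of the glutamate response. Full concentration-response curves, top concentration 30 μM. % Glu Max is the response with 30 μM test compound as a percentage of the maximal response to 100 μM glutamate. Values averaged over n-3.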
# Chain of Metabotropic glutamate receptor 3 (P31422 whole entry): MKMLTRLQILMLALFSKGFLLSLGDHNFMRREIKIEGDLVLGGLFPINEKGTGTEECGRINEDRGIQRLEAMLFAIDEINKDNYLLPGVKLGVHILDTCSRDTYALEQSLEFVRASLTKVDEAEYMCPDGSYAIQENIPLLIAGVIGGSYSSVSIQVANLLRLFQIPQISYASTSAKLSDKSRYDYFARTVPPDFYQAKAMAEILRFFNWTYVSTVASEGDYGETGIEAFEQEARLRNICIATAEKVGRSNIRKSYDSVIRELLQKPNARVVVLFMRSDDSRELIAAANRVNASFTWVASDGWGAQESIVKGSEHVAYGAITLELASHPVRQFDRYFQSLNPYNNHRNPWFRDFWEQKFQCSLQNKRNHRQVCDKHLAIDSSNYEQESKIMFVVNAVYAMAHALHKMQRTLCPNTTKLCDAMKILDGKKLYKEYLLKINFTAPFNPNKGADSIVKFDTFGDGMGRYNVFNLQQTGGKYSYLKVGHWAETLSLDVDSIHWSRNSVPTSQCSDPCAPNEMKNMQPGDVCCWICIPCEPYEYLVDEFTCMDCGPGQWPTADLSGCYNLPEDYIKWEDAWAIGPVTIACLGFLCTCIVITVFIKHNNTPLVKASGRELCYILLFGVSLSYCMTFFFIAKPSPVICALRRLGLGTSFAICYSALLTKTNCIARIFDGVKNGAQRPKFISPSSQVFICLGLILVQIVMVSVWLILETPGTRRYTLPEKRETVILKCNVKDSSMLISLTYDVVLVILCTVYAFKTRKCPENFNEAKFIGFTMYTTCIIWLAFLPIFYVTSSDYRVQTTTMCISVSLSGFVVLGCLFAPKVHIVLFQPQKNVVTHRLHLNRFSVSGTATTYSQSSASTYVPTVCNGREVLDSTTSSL
row,SMILES,IC50 [nM]
1,C[C@@H]1CN(c2cccnc2)C(=O)c2cc(COc3ccc(F)cn3)nn21,436
2,C[C@@H]1CN(c2ccc(F)cc2)C(=O)c2cc(COc3ccc(C(F)(F)F)cc3)nn21,1850
3,C[C@@H]1CN(c2ccc(F)cc2)C(=O)c2cc(COc3ccc(OC(F)(F)F)cc3)nn21,4070
4,C[C@@H]1CN(c2ncccc2C#N)C(=O)c2cc(COc3ccc(Cl)cn3)nn21,677
5,COc1cccc(OCc2cc3n(n2)[C@H](C)CN(c2ccc(F)cc2)C3=O)n1,1590
6,COc1cccc(OCc2cc3n(n2)[C@H](C)CN(c2ccc(F)cc2)C3=O)c1,1290
7,C[C@@H]1CN(c2ncccc2F)C(=O)c2cc(COc3ccc(Cl)cn3)nn21,362
8,C[C@@H]1CN(c2ccc(F)cc2)C(=O)c2cc(COc3ccccc3Cl)nn21,532
9,C[C@@H]1CN(c2cccc(C#N)c2)C(=O)c2cc(COc3ccc(Cl)cn3)nn21,825
10,C[C@@H]1CN(c2ccc(F)cc2)C(=O)c2cc(COc3cccc(C(F)(F)F)n3)nn21,2360
11,C[C@@H]1CN(c2ccc(F)cc2)C(=O)c2cc(COc3ccccc3)nn21,267
12,Cc1ccccc1N1C[C@@H](C)n2nc(COc3ccc(Cl)cn3)cc2C1=O,571
13,Cc1cccc(N2C[C@@H](C)n3nc(COc4ccc(Cl)cn4)cc3C2=O)c1,392
14,Cc1ccccc1OCc1cc2n(n1)[C@H](C)CN(c1ccc(F)cc1)C2=O,721
15,C[C@@H]1CN(c2ccc(F)cc2)C(=O)c2cc(COc3ncccc3C(F)(F)F)nn21,2940
16,C[C@@H]1CN(c2ccc(F)cc2)C(=O)c2cc(COc3ccccc3F)nn21,530
17,COc1cccnc1OCc1cc2n(n1)[C@H](C)CN(c1ccc(F)cc1)C2=O,6760
18,C[C@@H]1CN(c2cc(F)cc(F)c2)C(=O)c2cc(COc3ccc(Cl)cn3)nn21,420
19,COc1ccccc1OCc1cc2n(n1)[C@H](C)CN(c1ccc(F)cc1)C2=O,2540
20,C[C@@H]1CN(c2ccncc2)C(=O)c2cc(COc3ccc(F)cn3)nn21,881
21,C[C@@H]1CN(c2ccc(Cl)cc2)C(=O)c2cc(COc3ccc(Cl)cn3)nn21,1230
22,C[C@@H]1CN(c2cc(F)ccc2C#N)C(=O)c2cc(COc3ccc(Cl)cn3)nn21,529
23,C[C@@H]1CN(c2cccc(F)c2)C(=O)c2cc(COc3ccc(Cl)cn3)nn21,206

# Molecular target: Metabotropic glutamate receptor 3 (Rattus norvegicus) (UniProt P31422)
# Assay: Negative allosteric modulation of rat mGlu3 receptor assessed as amplitude response at 30 uM relative to glutamate
# Method in brief: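 Calcium mobilization in cell line stably expressing rat mGlu3 with promiscuous Gα15; fluorescence read-out; amplitude of glutamate response with 30 μM test compound expressed as percentage of maximal response (100 μM glutamate); average of n = 3.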
# Chain of Metabotropic glutamate receptor 3 (Rattus norvegicus) (P31422 23-879 limits assumed): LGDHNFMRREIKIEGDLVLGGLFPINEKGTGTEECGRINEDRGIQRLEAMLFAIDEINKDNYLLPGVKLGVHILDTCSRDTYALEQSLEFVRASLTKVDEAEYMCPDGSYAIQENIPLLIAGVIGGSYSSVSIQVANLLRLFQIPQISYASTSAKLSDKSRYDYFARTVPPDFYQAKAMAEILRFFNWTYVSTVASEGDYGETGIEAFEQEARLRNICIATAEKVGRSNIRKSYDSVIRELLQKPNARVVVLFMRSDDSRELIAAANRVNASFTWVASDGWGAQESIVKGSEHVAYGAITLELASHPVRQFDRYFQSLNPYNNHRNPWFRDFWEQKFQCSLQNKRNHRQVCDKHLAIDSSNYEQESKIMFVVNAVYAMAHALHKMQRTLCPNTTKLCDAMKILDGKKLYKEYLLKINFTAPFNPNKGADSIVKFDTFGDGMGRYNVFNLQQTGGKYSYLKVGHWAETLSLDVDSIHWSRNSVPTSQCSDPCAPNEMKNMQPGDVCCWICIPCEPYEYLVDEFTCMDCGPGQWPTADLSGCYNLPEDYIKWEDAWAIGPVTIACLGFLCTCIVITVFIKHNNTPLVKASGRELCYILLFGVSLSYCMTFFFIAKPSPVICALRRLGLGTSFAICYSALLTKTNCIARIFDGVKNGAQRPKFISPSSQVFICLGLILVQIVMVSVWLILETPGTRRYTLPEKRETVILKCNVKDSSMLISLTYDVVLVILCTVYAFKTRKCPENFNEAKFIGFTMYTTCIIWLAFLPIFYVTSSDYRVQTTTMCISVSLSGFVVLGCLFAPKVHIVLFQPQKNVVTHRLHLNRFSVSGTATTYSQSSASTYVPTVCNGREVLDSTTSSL
row,SMILES,Activity [%]
1,C[C@@H]1CN(c2cccnc2)C(=O)c2cc(COc3ccc(F)cn3)nn21,0.64
2,C[C@@H]1CN(c2ccc(F)cc2)C(=O)c2cc(COc3ccc(C(F)(F)F)cc3)nn21,4.13
3,C[C@@H]1CN(c2ccc(F)cc2)C(=O)c2cc(COc3ccc(OC(F)(F)F)cc3)nn21,2.66
4,C[C@@H]1CN(c2ncccc2C#N)C(=O)c2cc(COc3ccc(Cl)cn3)nn21,1.35
5,COc1cccc(OCc2cc3n(n2)[C@H](C)CN(c2ccc(F)cc2)C3=O)n1,1.94
6,COc1cccc(OCc2cc3n(n2)[C@H](C)CN(c2ccc(F)cc2)C3=O)c1,1.78
7,C[C@@H]1CN(c2ncccc2F)C(=O)c2cc(COc3ccc(Cl)cn3)nn21,1.64
8,C[C@@H]1CN(c2ccc(F)cc2)C(=O)c2cc(COc3ccccc3Cl)nn21,1.63
9,C[C@@H]1CN(c2cccc(C#N)c2)C(=O)c2cc(COc3ccc(Cl)cn3)nn21,1.75
10,C[C@@H]1CN(c2ccc(F)cc2)C(=O)c2cc(COc3cccc(C(F)(F)F)n3)nn21,2.06
11,C[C@@H]1CN(c2ccc(F)cc2)C(=O)c2cc(COc3ccccc3)nn21,2.21
12,Cc1ccccc1N1C[C@@H](C)n2nc(COc3ccc(Cl)cn3)cc2C1=O,1.95
13,Cc1cccc(N2C[C@@H](C)n3nc(COc4ccc(Cl)cn4)cc3C2=O)c1,1.71
14,Cc1ccccc1OCc1cc2n(n1)[C@H](C)CN(c1ccc(F)cc1)C2=O,1.56
15,C[C@@H]1CN(c2ccc(F)cc2)C(=O)c2cc(COc3ncccc3C(F)(F)F)nn21,2.11
16,C[C@@H]1CN(c2ccc(F)cc2)C(=O)c2cc(COc3ccccc3F)nn21,2.9
17,COc1cccnc1OCc1cc2n(n1)[C@H](C)CN(c1ccc(F)cc1)C2=O,-1.14
18,C[C@@H]1CN(c2cc(F)cc(F)c2)C(=O)c2cc(COc3ccc(Cl)cn3)nn21,2.18
19,COc1ccccc1OCc1cc2n(n1)[C@H](C)CN(c1ccc(F)cc1)C2=O,2.32
20,C[C@@H]1CN(c2ccncc2)C(=O)c2cc(COc3ccc(F)cn3)nn21,0.77
21,C[C@@H]1CN(c2ccc(Cl)cc2)C(=O)c2cc(COc3ccc(Cl)cn3)nn21,0.94
22,C[C@@H]1CN(c2cc(F)ccc2C#N)C(=O)c2cc(COc3ccc(Cl)cn3)nn21,1.55
23,C[C@@H]1CN(c2cccc(F)c2)C(=O)c2cc(COc3ccc(Cl)cn3)nn21,1.38

# Molecular target: Metabotropic glutamate receptor 5 (Rattus norvegicus, UniProt P31424)
# Assay: Modulation of rat mGlu5 receptor assessed as calcium mobilization by cell based fluorescence assay
# Assay type: functional
# Method in brief: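 Calcium mobilization assay with fluorescence read-out in cells expressing mGlu5; full concentration-response curves; % Glu Max is the amplitude of response with 30 μM test compound as a percentage of the maximal response to 100 μM glutamate; values averaged over n-3.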
# Chain of Metabotropic glutamate receptor 5 (P31424 whole entry): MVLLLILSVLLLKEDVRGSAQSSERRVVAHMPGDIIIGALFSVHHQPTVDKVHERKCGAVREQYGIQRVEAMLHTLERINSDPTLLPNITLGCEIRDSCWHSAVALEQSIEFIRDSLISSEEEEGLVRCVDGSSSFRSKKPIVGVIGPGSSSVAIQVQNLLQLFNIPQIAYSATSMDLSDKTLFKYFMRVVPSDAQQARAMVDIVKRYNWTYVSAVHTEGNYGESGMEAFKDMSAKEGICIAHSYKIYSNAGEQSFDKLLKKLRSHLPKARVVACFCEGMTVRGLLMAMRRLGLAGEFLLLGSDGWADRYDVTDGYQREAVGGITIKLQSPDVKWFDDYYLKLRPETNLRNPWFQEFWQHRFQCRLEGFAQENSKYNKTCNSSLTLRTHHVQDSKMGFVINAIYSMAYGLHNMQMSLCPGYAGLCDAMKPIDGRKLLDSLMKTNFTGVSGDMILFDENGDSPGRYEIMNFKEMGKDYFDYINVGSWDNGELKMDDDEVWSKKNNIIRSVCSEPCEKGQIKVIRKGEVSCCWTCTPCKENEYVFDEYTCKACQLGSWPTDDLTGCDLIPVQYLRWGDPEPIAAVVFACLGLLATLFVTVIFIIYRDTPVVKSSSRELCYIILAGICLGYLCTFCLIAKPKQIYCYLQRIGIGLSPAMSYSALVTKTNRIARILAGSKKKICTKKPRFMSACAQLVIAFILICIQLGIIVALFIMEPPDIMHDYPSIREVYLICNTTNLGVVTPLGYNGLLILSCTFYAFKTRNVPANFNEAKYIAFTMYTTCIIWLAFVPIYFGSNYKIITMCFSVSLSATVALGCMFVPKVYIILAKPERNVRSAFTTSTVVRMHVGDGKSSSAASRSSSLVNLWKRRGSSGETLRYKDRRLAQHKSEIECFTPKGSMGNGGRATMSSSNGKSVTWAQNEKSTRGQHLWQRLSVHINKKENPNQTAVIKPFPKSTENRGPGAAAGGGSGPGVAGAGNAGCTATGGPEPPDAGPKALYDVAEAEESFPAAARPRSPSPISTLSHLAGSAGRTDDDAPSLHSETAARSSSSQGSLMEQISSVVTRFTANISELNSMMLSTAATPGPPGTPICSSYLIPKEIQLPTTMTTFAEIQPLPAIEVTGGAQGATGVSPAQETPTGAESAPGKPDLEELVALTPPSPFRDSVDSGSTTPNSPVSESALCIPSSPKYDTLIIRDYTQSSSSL
row,SMILES,EC50 [nM]
1,C[C@@H]1CN(c2cccnc2)C(=O)c2cc(COc3ccc(F)cn3)nn21,> 10000
2,C[C@@H]1CN(c2ccc(F)cc2)C(=O)c2cc(COc3ccc(C(F)(F)F)cc3)nn21,> 30000
3,C[C@@H]1CN(c2ccc(F)cc2)C(=O)c2cc(COc3ccc(OC(F)(F)F)cc3)nn21,> 30000
4,C[C@@H]1CN(c2ncccc2C#N)C(=O)c2cc(COc3ccc(Cl)cn3)nn21,> 30000
5,COc1cccc(OCc2cc3n(n2)[C@H](C)CN(c2ccc(F)cc2)C3=O)n1,> 10000
6,COc1cccc(OCc2cc3n(n2)[C@H](C)CN(c2ccc(F)cc2)C3=O)c1,1840
7,C[C@@H]1CN(c2ncccc2F)C(=O)c2cc(COc3ccc(Cl)cn3)nn21,> 10000
8,C[C@@H]1CN(c2ccc(F)cc2)C(=O)c2cc(COc3ccccc3Cl)nn21,419
9,C[C@@H]1CN(c2cccc(C#N)c2)C(=O)c2cc(COc3ccc(Cl)cn3)nn21,> 10000
10,C[C@@H]1CN(c2ccc(F)cc2)C(=O)c2cc(COc3cccc(C(F)(F)F)n3)nn21,> 30000
11,C[C@@H]1CN(c2ccc(F)cc2)C(=O)c2cc(COc3ccccc3)nn21,46
12,Cc1ccccc1N1C[C@@H](C)n2nc(COc3ccc(Cl)cn3)cc2C1=O,2280
13,Cc1cccc(N2C[C@@H](C)n3nc(COc4ccc(Cl)cn4)cc3C2=O)c1,3600
14,Cc1ccccc1OCc1cc2n(n1)[C@H](C)CN(c1ccc(F)cc1)C2=O,1500
15,C[C@@H]1CN(c2ccc(F)cc2)C(=O)c2cc(COc3ncccc3C(F)(F)F)nn21,> 30000
16,C[C@@H]1CN(c2ccc(F)cc2)C(=O)c2cc(COc3ccccc3F)nn21,195
17,COc1cccnc1OCc1cc2n(n1)[C@H](C)CN(c1ccc(F)cc1)C2=O,> 30000
18,C[C@@H]1CN(c2cc(F)cc(F)c2)C(=O)c2cc(COc3ccc(Cl)cn3)nn21,> 10000
19,COc1ccccc1OCc1cc2n(n1)[C@H](C)CN(c1ccc(F)cc1)C2=O,> 10000
20,C[C@@H]1CN(c2ccncc2)C(=O)c2cc(COc3ccc(F)cn3)nn21,> 30000
21,C[C@@H]1CN(c2ccc(Cl)cc2)C(=O)c2cc(COc3ccc(Cl)cn3)nn21,3310
22,C[C@@H]1CN(c2cc(F)ccc2C#N)C(=O)c2cc(COc3ccc(Cl)cn3)nn21,> 30000
23,C[C@@H]1CN(c2cccc(F)c2)C(=O)c2cc(COc3ccc(Cl)cn3)nn21,5970

# Molecular target: Metabotropic glutamate receptor 5 (Rattus norvegicus) (UniProt P31424)
# Assay: Modulation of rat mGlu5 receptor assessed as assessed as calcium mobilization at 30 uM by cell based fluorescence assay
# Assay type: functional
row,SMILES,Activity [%]
1,C[C@@H]1CN(c2cccnc2)C(=O)c2cc(COc3ccc(F)cn3)nn21,46.3
2,COc1cccc(OCc2cc3n(n2)[C@H](C)CN(c2ccc(F)cc2)C3=O)n1,31.2
3,COc1cccc(OCc2cc3n(n2)[C@H](C)CN(c2ccc(F)cc2)C3=O)c1,32.4
4,C[C@@H]1CN(c2ncccc2F)C(=O)c2cc(COc3ccc(Cl)cn3)nn21,32.4
5,C[C@@H]1CN(c2ccc(F)cc2)C(=O)c2cc(COc3ccccc3Cl)nn21,84.4
6,C[C@@H]1CN(c2cccc(C#N)c2)C(=O)c2cc(COc3ccc(Cl)cn3)nn21,32.2
7,C[C@@H]1CN(c2ccc(F)cc2)C(=O)c2cc(COc3ccccc3)nn21,87.7
8,Cc1ccccc1N1C[C@@H](C)n2nc(COc3ccc(Cl)cn3)cc2C1=O,80.7
9,Cc1cccc(N2C[C@@H](C)n3nc(COc4ccc(Cl)cn4)cc3C2=O)c1,69.9
10,Cc1ccccc1OCc1cc2n(n1)[C@H](C)CN(c1ccc(F)cc1)C2=O,83.7
11,C[C@@H]1CN(c2ccc(F)cc2)C(=O)c2cc(COc3ccccc3F)nn21,89.3
12,C[C@@H]1CN(c2cc(F)cc(F)c2)C(=O)c2cc(COc3ccc(Cl)cn3)nn21,33.1
13,COc1ccccc1OCc1cc2n(n1)[C@H](C)CN(c1ccc(F)cc1)C2=O,63.7
14,C[C@@H]1CN(c2ccc(Cl)cc2)C(=O)c2cc(COc3ccc(Cl)cn3)nn21,51.2
15,C[C@@H]1CN(c2cccc(F)c2)C(=O)c2cc(COc3ccc(Cl)cn3)nn21,63.5
